An excerpt weighted towards active compounds, which were near 3.9% of everything screened.
tim23-1 inh = inhibits growth of tim23-1 mutant yeast | AID 463212 | inhibition, % at 20 µM | S. cerevisiae tim23-1 growth, BacTiter-Glo luminescence, 24 h | hit rate 1.3% among 330,000;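 active means growth inhibition of the mutant yeast at or above 50%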;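 further: temperature-sensitive mutant grown at 25 °C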
UPR CHOP act = apoptotic UPR (CHOP) activation. hit rate 0.34% among 330,000. activation, % at 10 µM. CHO-CHOP luciferase reporter, luminescence; percent of tunicamycin response over DMSO baseline;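 active means at 10 µM dose, activation of 40% or more, normalized to positive control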
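assay system = CHO CHOP reporter cells | amount = 500 CHO-CHOP cells per well | buffer or medium = F12 with 10% FBS | incubation = 16-18 h cell attachment, then 6 h compound exposure, 37 °C | detection = luminescence read with Steady-Glo | read-out = percent activation relative to tunicamycin control | controls = tunicamycin high control, DMSO low control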
TIM10 inh = TIM10 yeast growth inhibition; S. cerevisiae TIM10 strain growth, BacTiter-Glo luminescence, 24 h; inhibition, % at 10 µM; hit rate 1.4% among 330,000; AID 463195;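 active means inhibition of 40% or more at the single tested concentration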;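 further: wild-type TIM10 isogenic control strain grown at permissive 25 °C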
tim10-1 inh = tim10-1 yeast growth inhibition | S. cerevisiae tim10-1 ts strain growth, BacTiter-Glo, 24 h | inhibition, % at 20 µM | hit rate 2.2% among 330,000;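 active means inhibition of at least 40%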;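 further: mutant grown at 25 °C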
XBP1 UPR activ = adaptive UPR (XBP1) activation | CHO-XBP1 luciferase reporter, IRE1-XBP1 UPR activation, luminescence; percent of tunicamycin response, DMSO as zero | activation, % at 20 µM | hit rate 0.33% among 330,000;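 active means versus positive control, 20 µM dose yields 30% or more activation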
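Test system: CHO-XBP1 luciferase reporter cells | Buffer or medium: Serum-containing F12 medium, 10% FBS | Schedule: 6 h compound exposure at 37 °C, 5% CO2 | Detection: Steady-Glo luciferase glow luminescence, 10 min after reagent addition | Read-out basis: Activation, % of tunicamycin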
tim10-1 confirm = tim10-1 yeast growth inhibition, confirmed. shares compounds with tim10-1 inh. S. cerevisiae tim10-1 ts strain growth, BacTiter-Glo, 24 h. inhibition, % at 20 µM. hit rate 56% among 7,400;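 active means inhibition of yeast growth at or above a set limit in either of two repeat tests at 20 µM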;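 further: tim10-1 mutant grown at permissive 25 °C to find synthetic lethal compounds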
TIM10 conf = TIM10 yeast growth inhibition, confirmed. inhibition, % at 10 µM. S. cerevisiae tim10 strain growth, BacTiter-Glo luminescence, 24 h. shares compounds with TIM10 inh. hit rate 63% among 4,600;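 active means inhibition of yeast growth at or above a set limit in either of two replicates at 10 µM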; further: this counterscreen used the strain with wild-type TIM10
Of the large screens only hits and unclear results are named; the others gave an inactive call (follow-up assays come after a bar, where shown).

O=C(c1ccc(-c2ccc([N+](=O)[O-])cc2)o1)N1CCCCC1	TIM10 inh 40, tim10-1 inh 54 | tim10-1 confirm 46 | TIM10 conf inactive
C/C(=N\NC(=O)c1cc2ccccc2cc1O)c1cc2ccccc2o1	none
COc1ccccc1N1CCN(C(=O)c2cc(-c3ccc(Cl)cc3)on2)CC1	TIM10 inh 48, tim10-1 inh 47 | tim10-1 confirm 32 | TIM10 conf 30
Cc1ccc(COc2ccccc2C(=S)N2CCCC2)cc1	TIM10 inh 41.6, tim10-1 inh 40.3 | tim10-1 confirm inactive | TIM10 conf inactive
Cc1cccc(/C=C/C(=O)c2ccc(NC3=NCCCS3)cc2)c1	TIM10 inh 66.2, tim10-1 inh 54.3 | tim10-1 confirm 50.4 | TIM10 conf 59.4
CN(C)c1ccc(NC2=C(Cl)C(=O)c3ccccc3C2=O)cc1	TIM10 inh 68, tim10-1 inh 62 | tim10-1 confirm 63 | TIM10 conf 60
O=C(COc1ccc2ccccc2c1)Nc1ccc(S(=O)(=O)N2CCCCCC2)cc1	TIM10 inh 46, tim10-1 inh 41 | tim10-1 confirm 37 | TIM10 conf inactive
Cn1c(CNC(=O)CNC(=O)c2ccc(C(C)(C)C)cc2)cc(=O)n(C)c1=O	none
CCN1/C(=C\C(=S)Nc2ccccc2)Sc2ccccc21	TIM10 inh 49.5, tim10-1 inh 45.2 | tim10-1 confirm inactive | TIM10 conf 43.2
COc1ccccc1C(c1nnnn1CCc1ccccc1)N1CCCCCC1 (stereo not drawn)	TIM10 inh 43, tim10-1 inh 42 | tim10-1 confirm inactive | TIM10 conf inactive
COc1cccc(-c2cc(C(=O)N3CCN(Cc4ccccc4)CC3)no2)c1	TIM10 inh 42, tim10-1 inh 44 | tim10-1 confirm 30 | TIM10 conf 46
S=C(NNc1cccc(Cl)c1)NC1CCCCC1	TIM10 inh 61, tim10-1 inh 49 | tim10-1 confirm 41 | TIM10 conf 55
CC(=O)OC1CCC2(C)C(=CCC3C2CCC2(C)C3CC3OC4(CCC(C)CN4)C(C)C32)C1 (stereo not drawn)	TIM10 inh 43.9, tim10-1 inh 40.7 | tim10-1 confirm 34.5 | TIM10 conf inactive
O=S(=O)(c1ccccc1)N1CCC(O)(CSc2ccc(Cl)cc2)CC1	TIM10 inh 43.0, tim10-1 inh 43.7 | tim10-1 confirm 36.5 | TIM10 conf inactive
O=C(C[C@@H]1C/C=C\C[C@H](NC(=O)OCC2c3ccccc3-c3ccccc32)C(=O)O[C@H](c2ccccc2)CNC1=O)NCCO	none
COc1ccc(/C=C/C(=O)CCC(=O)O)cc1	none
Cc1[nH]nc2c1-c1nc3ccccc3nc1C(C)(C)C2	TIM10 inh 44.2, tim10-1 inh 44.1 | tim10-1 confirm 34.9 | TIM10 conf inactive
COC(=O)C1CCN(C(=O)COC(=O)CNC(=O)c2ccc(Cl)cc2Cl)CC1	none
Cc1nc2ccccn2c1C(=O)/C=C/c1cccc([N+](=O)[O-])c1	UPR CHOP act 115.6, TIM10 inh 51.5, tim10-1 inh 50.4 | tim10-1 confirm 43.6 | TIM10 conf 54.0
O=C(Nc1nc(-c2ccccc2)cs1)c1ccc(Br)o1	TIM10 inh 41.2, tim10-1 inh 41.1 | tim10-1 confirm 47.7 | TIM10 conf 50.3
CC(=O)Nc1ccc2oc(-c3ccccc3Br)nc2c1	none
CCC(C)N1CC(=O)N2C(c3ccc(OC)cc3OC)c3[nH]c4ccccc4c3C[C@H]2C1=O (stereo partly drawn)	none
CCCCC1CCC(C(=O)N(CCOC)c2c(N)n(CC(C)C)c(=O)[nH]c2=O)CC1 (stereo not drawn)	none
O=C(Nc1ccccc1C(=O)N1CCCCC1)c1cccs1	none
CN(C)c1ccc(/C=N/n2c(-c3ccccc3Br)n[nH]c2=S)cc1	TIM10 inh 40.7, tim10-1 inh 42.0 | tim10-1 confirm inactive | TIM10 conf inactive
O=C1S/C(=C\c2ccc(Cl)cc2)C(=O)N1CCn1cnnn1	TIM10 inh 43, tim10-1 inh 43 | tim10-1 confirm 35 | TIM10 conf inactive
O=C(NC(=S)NCc1ccccc1)c1cccnc1	none
Cc1cc(C)cc(OCC(=O)Nc2ccc(-n3cnnn3)cc2)c1	none
Cc1ccccc1S(=O)(=O)c1c(C)cc(C)n(C(C)C)c1=O	TIM10 inh 51.7, tim10-1 inh 41.0 | tim10-1 confirm 34.5 | TIM10 conf inactive
CCC(=O)Nc1c(C#N)c2nc3ccccc3nc2n1C1CCCCC1	none
N#C/C(C(=O)Nc1ccc(Cl)cc1)=C(/S)Nc1ccccc1	TIM10 inh 45.1, tim10-1 inh 68.7 | tim10-1 confirm 59.7 | TIM10 conf 56.3
CCCCCC1CC(CC(=O)Nc2nncs2)C(=O)O1 (stereo not drawn)	TIM10 inh 45 | tim10-1 confirm 37 | TIM10 conf 31
COc1ccc(CCNC(=O)CN2c3cccc4cccc(c34)S2(=O)=O)cc1OC	none
O=c1c(Cl)c(N/N=C/c2ccc(Cl)cc2)cnn1-c1ccccc1	TIM10 inh 46, tim10-1 inh 47 | tim10-1 confirm inactive | TIM10 conf inactive
COc1cc(/C=C2\SC(=S)N(Nc3ncc(C(F)(F)F)cc3Cl)C2=O)ccc1O	TIM10 inh 51, tim10-1 inh 48 | tim10-1 confirm inactive | TIM10 conf 42
O=C(NC1CCCCCCC1)c1cccc(Cl)c1	none
CCOc1ccccc1Nc1nnc(SCC(=O)NC2CC2)s1	none
CC(C)COC(=O)c1ccc2c(c1O)C(=O)c1ccccc1C2=O	TIM10 inh 47, tim10-1 inh 58 | tim10-1 confirm 42 | TIM10 conf 40
Cc1ccc(/C=C/C(=O)c2c(C)nc3ccccn23)cc1	none
S=c1nc(C23CC4CC(CC(C4)C2)C3)[nH][nH]1	none
O=C1COc2ccc(C(=O)CSc3nc4ccccc4c(=O)n3-c3ccc(Cl)c(Cl)c3)cc2N1	none
COCCN(C(=S)Nc1c(C)cccc1C)C(C)c1ccco1 (stereo not drawn)	none
Cc1ccc(C(C)(C)C)cc1S(=O)(=O)Nc1cccc(C(=O)N2CCN(c3ccccn3)CC2)c1	none
Cc1cc(C(=O)NCC23CC4CC(CC(C4)C2)C3)c(C)o1	TIM10 inh 40.0, tim10-1 inh 45.4 | tim10-1 confirm inactive | TIM10 conf 33.8
Cc1ccc(-c2nnc(Sc3nc4ccccc4o3)c3ccccc23)cc1	TIM10 inh 48, tim10-1 inh 46 | tim10-1 confirm 30 | TIM10 conf 38
COc1ccccc1Nc1c([N+](=O)[O-])cc(C)cc1[N+](=O)[O-]	none
O=C(c1ccc(CS(=O)Cc2ccc(Cl)cc2)o1)N1CCN(c2ccc(F)cc2)CC1 (stereo not drawn)	none
COc1ccc(C(C(=O)NC2CCCC2)N(C(=O)c2snc(-c3ccc(F)cc3)c2N)c2ccc(F)cc2)cc1 (stereo not drawn)	none
Cc1nc(N/C(N)=N/S(=O)(=O)c2ccc([N+](=O)[O-])cc2)nc2ccccc12	none

From PubChem
